Experimental data published in ChEMBL document CHEMBL4428107 (Bioorg Med Chem, 2016).
Several values for one entry are separate records, joined by “and”; a condition that tells them apart may be missing. Equal values may be shown once. Activity calls are given as the source filed them. No cut-off for these calls is given here.

Key:
[1] = target: Histone deacetylase 1 (Homo sapiens, UniProt Q13547); experiment: Inhibition of recombinant full length C-terminal FLAG-tagged/C-terminal His-tagged human HDAC1 using fluorogenic substrate by fluorescence assay
Summary of the method: (§1)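 Outsourced HDAC isozyme panel run under proprietary protocols. Each compound was tested at 10 μM and 5 μM, using HDAC substrate 3 at 10 μM, with fluorescence read-out. […] IC50 range was bracketed from % inhibition at the two concentrations.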

[2] = target: T1, Histone deacetylase 2 (Homo sapiens, UniProt Q92769); experiment: Inhibition of full length recombinant human HDAC2 expressed in baculovirus expression system using fluorogenic peptide RHKK(Ac) as substrate by fluorescence assay
T1 sequence (Q92769 whole entry): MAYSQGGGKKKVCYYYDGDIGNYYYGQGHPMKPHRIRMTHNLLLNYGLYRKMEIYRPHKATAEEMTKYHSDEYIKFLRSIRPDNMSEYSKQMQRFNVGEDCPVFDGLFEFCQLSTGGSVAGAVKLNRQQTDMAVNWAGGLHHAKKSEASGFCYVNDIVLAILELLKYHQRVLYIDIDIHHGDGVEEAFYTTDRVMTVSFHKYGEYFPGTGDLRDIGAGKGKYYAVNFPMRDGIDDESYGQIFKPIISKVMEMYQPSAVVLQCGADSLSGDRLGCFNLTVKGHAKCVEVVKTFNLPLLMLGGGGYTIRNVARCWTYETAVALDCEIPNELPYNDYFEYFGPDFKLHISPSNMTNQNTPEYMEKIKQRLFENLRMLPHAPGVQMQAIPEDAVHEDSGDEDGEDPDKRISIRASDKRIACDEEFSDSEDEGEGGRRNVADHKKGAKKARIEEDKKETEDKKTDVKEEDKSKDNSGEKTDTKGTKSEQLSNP

[3] = tested on: HCT-116; experiment: Antiproliferative activity against human HCT116 cells assessed as reduction in cell viability after 72 hrs by MTS-PMS assay; format: functional
Summary of the method: (§2)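 MTS-PMS viability test. Cells were seeded at 3,000/well and left 24 h at 37 °C, 5% CO2, then exposed to compound for 72 h. Screening was at 50 μM for HCT116 and MCF-7 and […], with final DMSO ≤1%. MTS:PMS was mixed 20:1, added for 3 h, and absorbance read at 490 nm. At least two independent runs were done, each in triplicate.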

[4] = tested on: MCF7; experiment: Antiproliferative activity against human MCF7 cells assessed as reduction in cell viability after 72 hrs by MTS-PMS assay; settings: MCF7, 72 h
[5] = tested on: MDA-MB-231; experiment: Antiproliferative activity against human MDA-MB-231 cells assessed as reduction in cell viability after 72 hrs by MTS-PMS assay; format: functional; settings: MDA-MB-231, 72 h; summary of the method: as §2
[6] = tested on: MOLT-4; experiment: Antiproliferative activity against human MOLT4 cells assessed as reduction in cell viability after 70 hrs by Quanti-blue assay; format: functional
Summary of the method: (§3)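 Quanti-Blue viability kit. HuT-78 and Molt-4 cells were grown in RPMI-1640 and seeded at 10^5 cells/mL. Compounds were screened at 50 μM for 70 h, with detection reagent present for the final 2 h. Fluorescence was read at ex 530/em 590 nm. IC50 from dose-response came from linear regression. Three independent runs.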

[7] = tested on: HuT78; experiment: Antiproliferative activity against human HUT78 cells assessed as reduction in cell viability after 70 hrs by Quanti-blue assay; format: functional; summary of the method: as §3
[8] = Antiproliferative activity against human PBMC assessed as reduction in cell viability after 70 hrs by Quanti-blue assay; format: cell-based
Summary of the method: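 QB fluorescence viability assay; hPBMCs purified by density centrifugation from purchased human blood, stored frozen, resuspended in RPMI-1640 with 10% heat-inactivated FBS, HEPES, pyruvate, non-essential amino acids and BME; seeded at 10^6 cells/mL. Compounds at 50 μM, 70 h plus 2 h with detection reagent; λex 530/λem 590 nm. Three independent repeats.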

[9] = target: T1, Histone deacetylase 2; experiment: Inhibition of recombinant full length C-terminal His-tagged human HDAC2 expressed in baculovirus expression system using fluorogenic substrate by fluorescence assay
[10] = Immunomodulatory activity in human TALL-104 cells assessed as effect on degranulation by measuring augmentation of CD3-stimulated anti-LAMP fluorescence at 100 uM preincubated for 30 mins followed by anti-LAMP addition and incubated for 50 mins in the dark by flow cytometric analysis relative to control; format: functional
[11] = target: Histone deacetylase 3/Nuclear receptor corepressor 2 (HDAC3/NCoR2) (Homo sapiens, UniProt O15379); experiment: Inhibition of recombinant full length C-terminal His-tagged human HDAC3/GST-tagged human Ncor2 (395 to 489 residues) expressed in baculovirus expression system using fluorogenic substrate by fluorescence assay; summary of the method: as §1
[12] = target: Histone deacetylase 4 (Homo sapiens, UniProt P56524); experiment: Inhibition of recombinant C-terminal His-tagged/N-terminal GST-tagged human HDAC4 (627 to 1084 residues) expressed in baculovirus expression system using fluorogenic substrate by fluorescence assay
Summary of the method: (§4)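 Outsourced HDAC isozyme panel run under proprietary protocols. Each compound was tested at 10 μM and 5 μM, using Class 2a HDAC substrate at 2 μM, with fluorescence read-out. […] IC50 range was bracketed from % inhibition at the two concentrations.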

[13] = target: Histone deacetylase 5 (Homo sapiens, UniProt Q9UQL6); experiment: Inhibition of recombinant C-terminal His-tagged human HDAC5 catalytic domain (656 to 1122 residues) expressed in baculovirus expression system using fluorogenic substrate by fluorescence assay; summary of the method: as §4
[14] = target: Histone deacetylase 7 (Homo sapiens, UniProt Q8WUI4); experiment: Inhibition of recombinant N-terminal GST-tagged human HDAC7 (518 to end residues) expressed in baculovirus expression system using fluorogenic substrate by fluorescence assay; summary of the method: as §4
[15] = target: Histone deacetylase 8 (Homo sapiens, UniProt Q9BY41); experiment: Inhibition of recombinant full length C-terminal His-tagged human HDAC8 expressed in baculovirus expression system using fluorogenic substrate by fluorescence assay; summary of the method: as §4
[16] = target: Histone deacetylase 9 (Homo sapiens, UniProt Q9UKV0); experiment: Inhibition of recombinant C-terminal His-tagged human HDAC9 (604 to 1066 residues) expressed in baculovirus expression system using fluorogenic substrate by fluorescence assay; summary of the method: as §4
[17] = target: Polyamine deacetylase HDAC10 (Homo sapiens, UniProt Q969S8); experiment: Inhibition of recombinant N-terminal FLAG-tagged human HDAC10 (2 to 631 residues) expressed in baculovirus expression system using fluorogenic substrate by fluorescence assay; summary of the method: as §1
[18] = target: Histone deacetylase 11 (Homo sapiens, UniProt Q96DB2); experiment: Inhibition of full length recombinant human HDAC11 expressed in baculovirus expression system using fluorogenic substrate by fluorescence assay; summary of the method: as §4
[19] = target: Protein deacetylase HDAC6 (Homo sapiens, UniProt Q9UBN7); experiment: Inhibition of recombinant full length N-terminal GST-tagged human HDAC6 expressed in baculovirus expression system using fluorogenic substrate by fluorescence assay; summary of the method: as §1
[20] = target: NAD-dependent protein deacetylase sirtuin-1 (Homo sapiens) (UniProt Q96EB6); experiment: Inhibition of SIRT1 (unknown origin) at 10 uM
NAD-dependent protein deacetylase sirtuin-1 (Homo sapiens), sequence (Q96EB6 whole entry): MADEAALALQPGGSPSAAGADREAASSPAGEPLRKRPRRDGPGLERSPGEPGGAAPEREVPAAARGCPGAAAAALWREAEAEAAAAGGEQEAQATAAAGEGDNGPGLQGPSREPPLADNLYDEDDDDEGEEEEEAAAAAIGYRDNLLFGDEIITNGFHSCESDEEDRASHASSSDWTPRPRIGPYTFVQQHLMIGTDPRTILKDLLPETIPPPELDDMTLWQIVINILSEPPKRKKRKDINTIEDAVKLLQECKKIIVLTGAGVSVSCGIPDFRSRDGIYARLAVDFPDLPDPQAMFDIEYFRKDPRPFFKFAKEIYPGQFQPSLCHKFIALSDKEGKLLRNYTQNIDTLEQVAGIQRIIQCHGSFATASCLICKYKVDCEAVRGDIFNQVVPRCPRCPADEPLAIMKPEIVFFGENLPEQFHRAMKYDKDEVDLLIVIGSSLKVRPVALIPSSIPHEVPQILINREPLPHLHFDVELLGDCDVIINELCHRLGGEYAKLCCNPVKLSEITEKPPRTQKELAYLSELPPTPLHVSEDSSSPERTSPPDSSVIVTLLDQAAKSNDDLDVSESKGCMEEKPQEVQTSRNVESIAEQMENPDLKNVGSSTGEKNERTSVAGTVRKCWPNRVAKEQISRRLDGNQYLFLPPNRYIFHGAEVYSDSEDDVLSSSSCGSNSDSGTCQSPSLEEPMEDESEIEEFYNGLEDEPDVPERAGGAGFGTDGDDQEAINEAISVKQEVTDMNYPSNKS

[21] = target: NAD-dependent protein deacetylase sirtuin-2 (Homo sapiens) (UniProt Q8IXJ6); experiment: Inhibition of SIRT2 (unknown origin) at 10 uM
NAD-dependent protein deacetylase sirtuin-2 (Homo sapiens), sequence (Q8IXJ6 whole entry): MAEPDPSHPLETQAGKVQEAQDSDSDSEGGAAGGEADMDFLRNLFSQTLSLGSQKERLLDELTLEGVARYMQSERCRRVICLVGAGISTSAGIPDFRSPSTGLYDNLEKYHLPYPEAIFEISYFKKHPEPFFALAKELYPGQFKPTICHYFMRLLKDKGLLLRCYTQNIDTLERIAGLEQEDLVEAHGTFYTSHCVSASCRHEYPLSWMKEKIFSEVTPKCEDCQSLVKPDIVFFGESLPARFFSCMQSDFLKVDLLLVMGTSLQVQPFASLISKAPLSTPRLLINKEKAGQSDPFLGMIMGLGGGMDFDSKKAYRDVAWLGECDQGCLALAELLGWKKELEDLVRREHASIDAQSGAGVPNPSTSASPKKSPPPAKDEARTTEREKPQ

[22] = target: NAD-dependent protein deacetylase sirtuin-3, mitochondrial (Homo sapiens) (UniProt Q9NTG7); experiment: Inhibition of SIRT3 (unknown origin) at 10 uM
NAD-dependent protein deacetylase sirtuin-3, mitochondrial (Homo sapiens), sequence (Q9NTG7 whole entry): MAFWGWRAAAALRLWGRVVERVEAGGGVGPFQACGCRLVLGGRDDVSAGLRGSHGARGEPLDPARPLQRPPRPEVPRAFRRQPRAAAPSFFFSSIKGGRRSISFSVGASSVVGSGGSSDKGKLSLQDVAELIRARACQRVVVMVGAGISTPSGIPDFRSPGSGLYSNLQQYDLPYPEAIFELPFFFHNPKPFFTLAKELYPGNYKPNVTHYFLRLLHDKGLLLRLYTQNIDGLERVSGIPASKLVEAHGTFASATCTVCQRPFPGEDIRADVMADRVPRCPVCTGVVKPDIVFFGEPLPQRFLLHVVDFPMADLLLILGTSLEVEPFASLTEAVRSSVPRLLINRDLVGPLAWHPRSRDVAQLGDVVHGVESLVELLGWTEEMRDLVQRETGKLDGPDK

[23] = target: DNA (cytosine-5)-methyltransferase 1 (Homo sapiens) (UniProt P26358); experiment: Inhibition of DNMT1 (unknown origin) at 10 uM
DNA (cytosine-5)-methyltransferase 1 (Homo sapiens), sequence (P26358 whole entry): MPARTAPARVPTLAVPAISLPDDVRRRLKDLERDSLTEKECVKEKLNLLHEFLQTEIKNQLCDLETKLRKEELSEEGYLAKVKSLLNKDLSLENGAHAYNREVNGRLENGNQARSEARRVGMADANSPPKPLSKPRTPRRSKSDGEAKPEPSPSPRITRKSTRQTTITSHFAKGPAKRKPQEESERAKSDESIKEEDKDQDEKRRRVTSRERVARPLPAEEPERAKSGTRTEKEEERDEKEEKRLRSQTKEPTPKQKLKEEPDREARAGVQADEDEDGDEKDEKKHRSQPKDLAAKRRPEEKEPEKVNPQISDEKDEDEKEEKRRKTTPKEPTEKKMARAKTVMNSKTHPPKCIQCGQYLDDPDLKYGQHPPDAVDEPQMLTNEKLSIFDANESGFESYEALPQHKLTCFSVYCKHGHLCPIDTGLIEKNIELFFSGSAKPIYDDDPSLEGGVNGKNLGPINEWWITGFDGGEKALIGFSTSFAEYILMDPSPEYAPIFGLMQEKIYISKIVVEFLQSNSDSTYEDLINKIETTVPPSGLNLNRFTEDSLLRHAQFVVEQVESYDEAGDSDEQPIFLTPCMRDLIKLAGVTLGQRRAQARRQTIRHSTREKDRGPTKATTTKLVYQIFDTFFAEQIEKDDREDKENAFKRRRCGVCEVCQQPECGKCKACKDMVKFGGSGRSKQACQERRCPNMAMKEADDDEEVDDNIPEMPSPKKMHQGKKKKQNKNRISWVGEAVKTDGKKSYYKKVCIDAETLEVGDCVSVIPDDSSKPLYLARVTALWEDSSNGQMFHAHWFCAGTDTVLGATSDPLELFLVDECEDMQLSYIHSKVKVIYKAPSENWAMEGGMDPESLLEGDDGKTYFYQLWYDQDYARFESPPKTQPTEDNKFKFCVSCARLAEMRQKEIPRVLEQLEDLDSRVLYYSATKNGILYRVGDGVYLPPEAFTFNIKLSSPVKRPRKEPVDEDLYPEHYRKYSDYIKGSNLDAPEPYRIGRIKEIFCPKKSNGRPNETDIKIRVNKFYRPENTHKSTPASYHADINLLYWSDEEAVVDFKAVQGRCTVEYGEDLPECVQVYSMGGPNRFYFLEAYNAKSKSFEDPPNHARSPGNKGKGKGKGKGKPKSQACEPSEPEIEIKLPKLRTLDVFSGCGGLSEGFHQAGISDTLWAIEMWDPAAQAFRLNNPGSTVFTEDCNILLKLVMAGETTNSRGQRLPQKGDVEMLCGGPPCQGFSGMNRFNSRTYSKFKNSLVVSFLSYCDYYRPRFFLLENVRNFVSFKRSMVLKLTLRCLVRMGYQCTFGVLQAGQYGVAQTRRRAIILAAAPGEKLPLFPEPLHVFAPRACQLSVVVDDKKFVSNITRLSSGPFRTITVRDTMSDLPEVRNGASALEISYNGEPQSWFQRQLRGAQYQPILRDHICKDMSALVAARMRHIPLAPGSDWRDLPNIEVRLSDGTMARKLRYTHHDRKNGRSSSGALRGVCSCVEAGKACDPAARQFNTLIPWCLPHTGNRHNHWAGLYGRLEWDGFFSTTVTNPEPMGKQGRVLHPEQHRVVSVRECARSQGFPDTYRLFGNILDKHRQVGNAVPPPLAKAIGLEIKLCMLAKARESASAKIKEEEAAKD

[24] = target: T2, DNMT3A2/3L complex (Homo sapiens) (UniProt Q9Y6K1+Q9UJW3); experiment: Inhibition of DNMT3A/3L (unknown origin) at 10 uM; format: protein-complex assay
T2 sequence (Q9UJW3 whole entry, looked up): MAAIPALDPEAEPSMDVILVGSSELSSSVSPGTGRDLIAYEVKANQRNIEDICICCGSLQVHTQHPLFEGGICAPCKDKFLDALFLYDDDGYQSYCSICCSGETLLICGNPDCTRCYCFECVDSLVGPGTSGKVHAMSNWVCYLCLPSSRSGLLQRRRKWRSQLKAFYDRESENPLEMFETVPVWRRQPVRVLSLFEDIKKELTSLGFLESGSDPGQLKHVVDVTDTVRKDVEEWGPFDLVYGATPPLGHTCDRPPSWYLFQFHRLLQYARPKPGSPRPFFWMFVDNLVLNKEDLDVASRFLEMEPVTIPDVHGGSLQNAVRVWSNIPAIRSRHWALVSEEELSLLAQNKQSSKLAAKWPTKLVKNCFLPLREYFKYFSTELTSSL
T2 sequence (Q9Y6K1 whole entry, looked up): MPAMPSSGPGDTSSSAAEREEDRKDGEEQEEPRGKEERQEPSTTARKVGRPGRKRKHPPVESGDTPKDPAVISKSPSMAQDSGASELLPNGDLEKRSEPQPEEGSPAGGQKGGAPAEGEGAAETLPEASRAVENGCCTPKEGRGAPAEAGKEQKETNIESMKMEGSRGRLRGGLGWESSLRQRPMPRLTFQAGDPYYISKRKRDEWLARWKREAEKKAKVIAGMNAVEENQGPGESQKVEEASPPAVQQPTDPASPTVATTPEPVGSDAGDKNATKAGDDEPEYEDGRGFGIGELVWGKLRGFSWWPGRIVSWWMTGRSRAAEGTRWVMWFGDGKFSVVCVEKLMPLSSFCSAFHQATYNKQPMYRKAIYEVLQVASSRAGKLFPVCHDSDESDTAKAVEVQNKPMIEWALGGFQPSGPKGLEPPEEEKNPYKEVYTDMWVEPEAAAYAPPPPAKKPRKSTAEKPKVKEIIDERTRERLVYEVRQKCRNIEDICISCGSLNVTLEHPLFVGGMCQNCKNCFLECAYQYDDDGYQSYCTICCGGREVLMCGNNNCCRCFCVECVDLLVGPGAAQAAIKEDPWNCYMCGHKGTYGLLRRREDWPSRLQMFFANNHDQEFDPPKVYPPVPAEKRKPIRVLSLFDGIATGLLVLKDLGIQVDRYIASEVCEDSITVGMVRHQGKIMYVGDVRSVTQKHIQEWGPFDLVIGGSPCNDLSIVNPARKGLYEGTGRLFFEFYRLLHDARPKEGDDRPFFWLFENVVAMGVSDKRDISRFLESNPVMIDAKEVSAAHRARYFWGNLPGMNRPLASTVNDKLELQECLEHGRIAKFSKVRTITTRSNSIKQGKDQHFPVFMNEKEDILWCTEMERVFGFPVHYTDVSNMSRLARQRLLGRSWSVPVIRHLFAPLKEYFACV

[25] = target: T3, DNMT3B-DNMT3L complex (Homo sapiens) (UniProt Q9UBC3+Q9UJW3); experiment: Inhibition of DNMT3B/3L (unknown origin) at 10 uM; format: protein-complex assay
T3 sequence (Q9UJW3 whole entry, looked up, other chains not shown): as the sequence (Q9UJW3 whole entry, looked up) above

[26] = target: NAD-dependent protein deacetylase sirtuin-1 (Homo sapiens) (UniProt Q96EB6); experiment: Inhibition of SIRT1 (unknown origin) at 5 uM
[27] = target: NAD-dependent protein deacetylase sirtuin-2 (Homo sapiens) (UniProt Q8IXJ6); experiment: Inhibition of SIRT2 (unknown origin) at 5 uM
[28] = target: NAD-dependent protein deacetylase sirtuin-3, mitochondrial (Homo sapiens) (UniProt Q9NTG7); experiment: Inhibition of SIRT3 (unknown origin) at 5 uM
[29] = target: DNA (cytosine-5)-methyltransferase 1 (Homo sapiens) (UniProt P26358); experiment: Inhibition of DNMT1 (unknown origin) at 5 uM
[30] = target: T2, DNMT3A2/3L complex (Homo sapiens); experiment: Inhibition of DNMT3A/3L (unknown origin) at 5 uM; format: protein-complex assay
[31] = target: T3, DNMT3B-DNMT3L complex (Homo sapiens); experiment: Inhibition of DNMT3B/3L (unknown origin) at 5 uM; format: protein-complex assay
[32] = target: NAD-dependent protein deacylase sirtuin-5, mitochondrial (Homo sapiens) (UniProt Q9NXA8); experiment: Inhibition of SIRT5 (unknown origin) at 5 to 10 uM

CCOC(=O)NCCCC(=O)NCCc1ccccc1
IC50 [1]: 5 to 10 µM | IC50 [2]: > 1 µM | GI50 [3]: > 50 µM and 17.2 µM | GI50 [4]: > 50 µM | GI50 [5]: > 50 µM | GI50 [6]: > 50 µM and 7.8 µM | GI50 [7]: 36 µM | GI50 ([7]; Homo sapiens, HuT78, 70 h): > 50 µM | GI50 at 70 h [8]: > 50 µM | IC50 [9]: 5 to 10 µM | Activity [10]: 77% | IC50 [11]: 5 to 10 µM | IC50 [12]: 5 to 10 µM | IC50 [13]: 5 to 10 µM | IC50 [14]: 5 to 10 µM | IC50 [15]: 5 to 10 µM | IC50 [16]: 5 to 10 µM | IC50 [17]: 5 to 10 µM | IC50 [18]: 5 to 10 µM | IC50 [19]: 5 to 10 µM | inhibition [20]: inactive | inhibition [21]: inactive | inhibition [22]: inactive | inhibition [23]: inactive | inhibition [24]: inactive | inhibition [25]: inactive | inhibition [26]: inactive | inhibition [27]: inactive | inhibition [28]: inactive | inhibition [29]: inactive | inhibition [30]: inactive | inhibition [31]: inactive | inhibition [32]: inactive

CCOC(=O)NCC(=O)NCCc1ccccc1
IC50 [2]: > 1 µM | GI50 ([3]; Homo sapiens, HCT-116, 72 h): > 50 µM | GI50 [4]: > 50 µM | GI50 [5]: > 50 µM | GI50 ([6]; Homo sapiens, MOLT-4, 70 h): > 50 µM | GI50 ([7]; Homo sapiens, HuT78, 70 h): > 50 µM | GI50 at 70 h [8]: > 50 µM | Activity [10]: 86%

CCCOC(=O)NCCCC(=O)NCCc1ccccc1
IC50 [2]: > 1 µM | GI50 ([3]; Homo sapiens, HCT-116, 72 h): > 50 µM | GI50 [4]: > 50 µM | GI50 [5]: > 50 µM | GI50 ([6]; Homo sapiens, MOLT-4, 70 h): > 50 µM | GI50 ([7]; Homo sapiens, HuT78, 70 h): > 50 µM | GI50 at 70 h [8]: > 50 µM | Activity [10]: 94%

CCOC(=S)NCCCC(=O)NCCc1ccccc1
IC50 [2]: > 1 µM | GI50 ([3]; Homo sapiens, HCT-116, 72 h): > 50 µM | GI50 [4]: > 50 µM | GI50 [5]: > 50 µM | GI50 ([6]; Homo sapiens, MOLT-4, 70 h): > 50 µM | GI50 ([7]; Homo sapiens, HuT78, 70 h): > 50 µM | GI50 at 70 h [8]: > 50 µM | Activity [10]: 105%

CCOC(=O)NCCCC(=O)Nc1ccc(O[Si](C)(C)C(C)(C)C)cc1
IC50 [2]: > 1 µM | GI50 ([3]; Homo sapiens, HCT-116, 72 h): > 50 µM | GI50 [4]: 13.8 µM | GI50 [5]: > 50 µM | GI50 ([6]; Homo sapiens, MOLT-4, 70 h): > 50 µM | GI50 ([7]; Homo sapiens, HuT78, 70 h): > 50 µM | GI50 at 70 h [8]: > 50 µM | Activity [10]: 171%

O=C(CCCNC(=O)OCc1ccccc1)NCCc1ccccc1
IC50 [2]: > 1 µM | GI50 ([3]; Homo sapiens, HCT-116, 72 h): > 50 µM | GI50 [4]: > 50 µM | GI50 [5]: > 50 µM | GI50 ([6]; Homo sapiens, MOLT-4, 70 h): > 50 µM | GI50 ([7]; Homo sapiens, HuT78, 70 h): > 50 µM | GI50 at 70 h [8]: > 50 µM | Activity [10]: 79%

CCOC(=O)NCCC(=O)NCCc1ccccc1
IC50 [2]: > 1 µM | GI50 ([3]; Homo sapiens, HCT-116, 72 h): > 50 µM | GI50 [4]: > 50 µM | GI50 [5]: > 50 µM | GI50 ([6]; Homo sapiens, MOLT-4, 70 h): > 50 µM | GI50 ([7]; Homo sapiens, HuT78, 70 h): > 50 µM | GI50 at 70 h [8]: > 50 µM | Activity [10]: 91%
